High-throughput results as filed in PubChem BioAssay.
Sampled rows, rich in hits. Any-hit rate of the full collection: about 3.1%.
LEDGF integ inh: blocks HIV-1 LEDGF/p75-dependent DNA integration | TR-FRET IN-LEDGF/p75 DNA integration, Eu/Cy5 | inhibition, % at 3.7 µM | actives 0.64% (n = 370,000);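 active = inhibition above the screen-wide mean plus 3 SD, cut at about 13% in these data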;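 also: signal is the Cy5 over europium emission ratio at 671 and 618 nm; 0% = plate median of compound wells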
rCAG RNA binder: molecules binding r(CAG) RNA repeats; r(CAG) RNA repeat, TO-PRO-1 dye displacement fluorescence; inhibition, % at 3 µM; actives 1.3% (n = 370,000);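 active = inhibition above the plate cutoff, the mean of all test compounds on that plate plus 3 SD, cut at about 35% in these data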;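 also: 0% = DMSO alone and 100% = 100 µM mitoxantrone as full dye displacement; higher means more dye released from RNA so lower well fluorescence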
ATG4B inh: ATG4B (human) cysteine protease inhibition. Q9Y4P1. ATG4B cleavage of LC3-PLA2, NBD-HPC fluorescence, 1 h. inhibition, % at 8.33 µM. actives 0.51% (n = 340,000); in the data active = inhibition above about 40%
UHRF1 MBD2 ctr: UHRF1 methyl-DNA binding inhibition; Q96T88; UHRF1 binding to methylated oligo, TR-FRET; inhibition, % at 4.4 µM; actives 0.75% (n = 370,000); in the data active = inhibition above about 21%;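 also: UHRF1 SRA domain binding a hemimethylated CpG hairpin DNA probe; 0% = median of test compound wells and 100% = reference inhibitor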
CSN deneddyl inh: blocks human CSN-mediated cullin deneddylation | inhibition, % at 12.5 µM | actives 0.38% (n = 360,000) | AID 651999 | Purified CSN, SCF-Nedd8-OG deneddylation, fluorescence polarization;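 active = pattern-corrected inhibition above about 35%, with an unprinted fluorescence ratio check between 0.5 and 1.5, limit read from the data, passing the limit was not always enough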;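 also: 0% = enzyme with substrate and 100% = substrate without enzyme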
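Assay system: purified human Csn5 enzyme expressed in HEK293T cells; Input: 0.24 nM Csn5 enzyme, final concentration; Reagent: 10 nM SCFSkp2-Nedd8OG; Compound dosing: 12.5 µM single point; Times: reaction 90 min, room temperature; Technique: fluorescence polarization readout.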
MBD2 DNA inh: blocks human MBD2 binding to methylated DNA; TR-FRET, MBD2 binding to methylated oligonucleotide; AID 686964; actives 0.31% (n = 370,000); inhibition, % at 4.4 µM; in the data active = inhibition above about 13%
Target sequence (Q9UBB5 whole entry, looked up): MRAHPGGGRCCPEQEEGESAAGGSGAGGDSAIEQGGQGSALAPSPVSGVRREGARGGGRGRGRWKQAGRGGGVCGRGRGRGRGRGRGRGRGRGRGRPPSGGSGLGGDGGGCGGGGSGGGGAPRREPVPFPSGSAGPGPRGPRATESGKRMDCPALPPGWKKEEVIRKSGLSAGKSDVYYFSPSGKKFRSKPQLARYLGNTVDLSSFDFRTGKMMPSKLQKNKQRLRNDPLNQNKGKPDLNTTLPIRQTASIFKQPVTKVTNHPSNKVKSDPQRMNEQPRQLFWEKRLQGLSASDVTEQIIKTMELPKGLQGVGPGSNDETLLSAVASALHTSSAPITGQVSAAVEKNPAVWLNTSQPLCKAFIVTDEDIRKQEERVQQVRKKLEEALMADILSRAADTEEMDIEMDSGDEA
UHRF1 DNA bind: counter-screen for MBD2 inhibitors: human UHRF1 methylated DNA binding inhibitors; shares compounds with MBD2 DNA inh; UHRF1 binding to methylated oligonucleotide, TR-FRET; inhibition, % at 4.4 µM; actives 25% (n = 1,000); AID 720530; in the data active = inhibition above about 21%;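 also: UHRF1 SRA domain binding a labeled hemimethylated CpG hairpin DNA; 0% = vehicle only and 100% = reference inhibitor with vehicle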
MBD2 DBD conf: confirmation of human MBD2-DBD methylated oligonucleotide binding inhibitors; shares compounds with MBD2 DNA inh; TR-FRET MBD2-DBD binding to methylated oligonucleotide; inhibition, % at 4.4 µM; actives 26% (n = 1,000); AID 720531
IN multimer act: HIV-1 integrase multimerization activation, counter-screen; TR-FRET HIV-1 integrase multimerization, biochemical; shares compounds with LEDGF integ inh; actives 17% (n = 2,000); activation, % at 7.7 µM; in the data active = activation above about 8.9%
TR-FRET interf: TR-FRET optical interference, LEDGF/p75 integration counter-screen; shares compounds with LEDGF integ inh; TR-FRET optical interference counterscreen, HIV-1 IN multimerization; inhibition, % at 7.7 µM; 2,000 tested, under 10 active; AID 1053135;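 active = inhibition above the mean over all tested compounds plus 3 SD, which no compound reached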;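 also: 0% = integrase with antibodies and DMSO and 100% = antibodies without integrase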
IN-LEDGF confirm: LEDGF/p75-dependent HIV-1 integration inhibition, confirmation; shares compounds with LEDGF integ inh; TR-FRET LEDGF/p75-dependent HIV-1 integration, biochemical; inhibition, % at 3.7 µM; actives 36% (n = 2,000); AID 1053136
The depositor's hits bear a star. Rule as the data show it, unless noted: active = inhibition above about 14%; inactive = the rest.

Results for COc1ccc(C2c3c(oc4ccccc4c3=O)C(=O)N2CCCN2CCOCC2)cc1 (stereo unspecified) ?
ATG4B inh: -7

What do the screens show for `O=C(CCc1nc(-c2ccc(Cl)cc2)no1)OCc1ccc(Br)cc1`?
LEDGF integ inh: 16*; rCAG RNA binder: -2; ATG4B inh: 8; UHRF1 MBD2 ctr: 28*; CSN deneddyl inh: -2; MBD2 DNA inh: 15*; UHRF1 DNA bind: 6; MBD2 DBD conf: 5; IN multimer act: 0; TR-FRET interf: 2; IN-LEDGF confirm: -4

Results for C=C(C)C(=O)Nc1cccc(C2=NOC3(C2)C[C@@H](C(N)=O)N(C(=O)/C(C)=C/C)C3)c1 (stereo partly specified) ?
LEDGF integ inh: 39*; rCAG RNA binder: 9; ATG4B inh: -6; UHRF1 MBD2 ctr: 89*; CSN deneddyl inh: 14; MBD2 DNA inh: 38*; UHRF1 DNA bind: 91*; MBD2 DBD conf: 69*; IN multimer act: 57*; TR-FRET interf: -285; IN-LEDGF confirm: 52*

Results for COc1ccc(Cn2ccc3ccc(-c4ccc5ccn(Cc6ccc(F)cc6)c5c4)cc32)cc1 ?
LEDGF integ inh: -1; rCAG RNA binder: 14; UHRF1 MBD2 ctr: 0; MBD2 DNA inh: 1

What do the screens show for `CCSc1nc(-c2ccccc2)c(C#N)c(=O)[nH]1`?
LEDGF integ inh: 0; rCAG RNA binder: 1; ATG4B inh: 0; UHRF1 MBD2 ctr: -1; CSN deneddyl inh: -2; MBD2 DNA inh: -6

What do the screens show for `O=C(O)c1cccc(-n2cccc2/C=C\[N+](=O)[O-])c1`?
LEDGF integ inh: 32*; rCAG RNA binder: 8; ATG4B inh: 8; UHRF1 MBD2 ctr: 58*; CSN deneddyl inh: 8; MBD2 DNA inh: 17*; UHRF1 DNA bind: 26*; MBD2 DBD conf: 3; IN multimer act: 3; TR-FRET interf: -15; IN-LEDGF confirm: 6

Results for CC1(C(=O)NS(=O)(=O)c2ccc(F)cc2F)CCN1C(=O)CCc1ccc(Cl)cc1Cl (stereo unspecified) ?
LEDGF integ inh: 1; rCAG RNA binder: 32; UHRF1 MBD2 ctr: 17; CSN deneddyl inh: -2; MBD2 DNA inh: 26*; UHRF1 DNA bind: 8; MBD2 DBD conf: 1

Results for COc1ccc(/C=C/C(=O)c2cc(Br)ccc2O)cc1OC ?
LEDGF integ inh: 2; rCAG RNA binder: -1; ATG4B inh: 1; UHRF1 MBD2 ctr: 6; CSN deneddyl inh: 8; MBD2 DNA inh: 6

What do the screens show for `CC(C)(C)OC(=O)NC(Cc1ccccc1)C(=O)NCCCC(=O)O` (stereo unspecified)?
LEDGF integ inh: -3; rCAG RNA binder: -2; ATG4B inh: -5; UHRF1 MBD2 ctr: -3; CSN deneddyl inh: 7; MBD2 DNA inh: 0

What do the screens show for `N#C/C(=C\c1ccc(O)c(O)c1)C(=O)c1ccc(O)c(O)c1`?
LEDGF integ inh: 91*; rCAG RNA binder: 31; ATG4B inh: -6; UHRF1 MBD2 ctr: 64*; CSN deneddyl inh: 167; MBD2 DNA inh: 19*; UHRF1 DNA bind: 67*; MBD2 DBD conf: 29*; IN multimer act: 20*; TR-FRET interf: -101; IN-LEDGF confirm: 90*
